Experimental data reported in ChEMBL document CHEMBL5303300, “EUbOPEN Chemogenomics Library - Multiplex” (2023).
Several values for one entry are separate records, joined by “and”; a condition that tells them apart may be missing. Equal entries are not always repeated.

Test system: U2OS
Assay: Multiplex assay against U2OS
Format: toxicity, cell-based
Details: human, number of replicates 2
Outline: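 Live cells were stained at seeding with Hoechst33342, BioTracker Green Microtubule Cytoskeleton Dye, MitoTracker Red and Annexin V Alexa Fluor 680. Following compound addition, they were imaged on a CQ1 microscope at 37°C and 5% CO2 and gated by CellPathfinder machine learning into Hoechst high-intensity objects or normal cells, with normal cells split into healthy, pyknosed or fragmented nuclei and pyknosed cells into mitotic or apoptotic. Tubulin, mitochondrial-mass and membrane-permeability phenotypes are per cents of healthy-nucleus cells.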

[1] = 12 h, 1 µM, compound concentration 1 uM
[2] = 12 h, 10 µM, compound concentration 10 uM
[3] = 24 h, 1 µM, compound concentration 1 uM
[4] = 24 h, 10 µM, compound concentration 10 uM
[5] = 48 h, 1 µM, compound concentration 1 uM
[6] = 48 h, 10 µM, compound concentration 10 uM

C=CC(=O)Nc1cccc(C)c1Nc1ncc2cc(-c3c(Cl)c(OC)cc(OC)c3Cl)ccc2n1
Population Apoptotic (%) [1]: 81% and 76% | Population Fragmented Nuclei (%) [1]: 9% and 3% | Population Healthy Nuclei (%) [1]: 69% and 91% | Population Hoechst High Intensity Objects (%) [1]: 1% and 0% | Population Membrane Permeable-Phenotype (%) [1]: 5% and 0% | Population Mitochondria Different-Phenotype (%) [1]: 0% | Population Mitotic Cells (%) [1]: 18% and 23% | Population Normal (%) [1]: 98% and 100% | Population Tubulin-Different-Phenotype (%) [1]: 75% and 77% | Population Apoptotic (%) [2]: 54% and 69% | Population Healthy Nuclei (%) [2]: 45% and 68% | Population Hoechst High Intensity Objects (%) [2]: 0% | Population Membrane Permeable-Phenotype (%) [2]: 0% and 5% | Population Mitochondria Different-Phenotype (%) [2]: 0% and 9% | Population Mitotic Cells (%) [2]: 45% and 30% | Population Normal (%) [2]: 100% | Population Pyknosed Nuclei (%) [2]: 33% and 26% | Population Tubulin-Different-Phenotype (%) [2]: 80% and 56% | Population Apoptotic (%) [3]: 71% and 50% | Population Healthy Nuclei (%) [3]: 63% and 88% | Population Hoechst High Intensity Objects (%) [3]: 1% and 0% | Population Membrane Permeable-Phenotype (%) [3]: 0% and 1% | Population Mitochondria Different-Phenotype (%) [3]: 0% | Population Mitotic Cells (%) [3]: 28% and 50% | Population Normal (%) [3]: 98% and 100% | Population Pyknosed Nuclei (%) [3]: 18% and 8% | Population Tubulin-Different-Phenotype (%) [3]: 87% and 78% | Population Apoptotic (%) [4]: 86% and 90% | Population Fragmented Nuclei (%) [4]: 17% and 7% | Population Healthy Nuclei (%) [4]: 40% and 54% | Population Hoechst High Intensity Objects (%) [4]: 0% | Population Membrane Permeable-Phenotype (%) [4]: 0% and 1% | Population Mitochondria Different-Phenotype (%) [4]: 0% and 8% | Population Mitotic Cells (%) [4]: 13% and 9% | Population Normal (%) [4]: 100% | Population Pyknosed Nuclei (%) [4]: 42% and 38% | Population Tubulin-Different-Phenotype (%) [4]: 92% and 65% | Population Apoptotic (%) [5]: 70% and 59% | Population Fragmented Nuclei (%) [5]: 10% and 1% | Population Healthy Nuclei (%) [5]: 72% and 88% | Population Hoechst High Intensity Objects (%) [5]: 1% and 0% | Population Membrane Permeable-Phenotype (%) [5]: 4% and 1% | Population Mitochondria Different-Phenotype (%) [5]: 1% and 0% | Population Mitotic Cells (%) [5]: 29% and 40% | Population Normal (%) [5]: 98% and 99% | Population Pyknosed Nuclei (%) [5]: 17% and 9% | Population Tubulin-Different-Phenotype (%) [5]: 90% and 85% | Population Apoptotic (%) [6]: 77% and 93% | Population Fragmented Nuclei (%) [6]: 6% and 9% | Population Healthy Nuclei (%) [6]: 31% and 40% | Population Hoechst High Intensity Objects (%) [6]: 0% and 1% | Population Membrane Permeable-Phenotype (%) [6]: 11% and 10% | Population Mitochondria Different-Phenotype (%) [6]: 11% and 10% | Population Normal (%) [6]: 100% and 98% | Population Pyknosed Nuclei (%) [6]: 62% and 50% | Population Tubulin-Different-Phenotype (%) [6]: 100% and 91%

CCN(CC)C/C=C/C(=O)Nc1cc2c(Nc3ccc(F)c(Cl)c3)ncnc2cc1OCC1CC1
Population Apoptotic (%) [1]: 100% and 80% | Population Healthy Nuclei (%) [1]: 61% and 76% | Population Hoechst High Intensity Objects (%) [1]: 0% | Population Membrane Permeable-Phenotype (%) [1]: 4% and 13% | Population Mitochondria Different-Phenotype (%) [1]: 29% and 21% | Population Mitotic Cells (%) [1]: 0% and 20% | Population Normal (%) [1]: 100% | Population Pyknosed Nuclei (%) [1]: 17% and 16% | Population Tubulin-Different-Phenotype (%) [1]: 58% and 49% | Population Apoptotic (%) [2]: 80% and 91% | Population Fragmented Nuclei (%) [2]: 27% and 10% | Population Healthy Nuclei (%) [2]: 25% and 48% | Population Hoechst High Intensity Objects (%) [2]: 0% and 1% | Population Membrane Permeable-Phenotype (%) [2]: 45% and 31% | Population Mitochondria Different-Phenotype (%) [2]: 45% and 57% | Population Mitotic Cells (%) [2]: 20% and 8% | Population Normal (%) [2]: 100% and 98% | Population Pyknosed Nuclei (%) [2]: 46% and 40% | Population Tubulin-Different-Phenotype (%) [2]: 90% and 95% | Population Apoptotic (%) [3]: 88% and 82% | Population Healthy Nuclei (%) [3]: 58% and 73% | Population Hoechst High Intensity Objects (%) [3]: 0% | Population Membrane Permeable-Phenotype (%) [3]: 10% and 15% | Population Mitochondria Different-Phenotype (%) [3]: 44% and 39% | Population Mitotic Cells (%) [3]: 11% and 17% | Population Normal (%) [3]: 100% and 99% | Population Pyknosed Nuclei (%) [3]: 18% and 23% | Population Tubulin-Different-Phenotype (%) [3]: 51% and 48% | Population Apoptotic (%) [4]: 93% | Population Healthy Nuclei (%) [4]: 11% and 1% | Population Hoechst High Intensity Objects (%) [4]: 1% | Population Mitotic Cells (%) [4]: 6% | Population Normal (%) [4]: 98% | Population Pyknosed Nuclei (%) [4]: 78% and 56% | Population Tubulin-Different-Phenotype (%) [4]: 93% and 100% | Total Cell Count [4]: 133 and 52 | Population Apoptotic (%) [5]: 84% and 98% | Population Healthy Nuclei (%) [5]: 52% and 71% | Population Hoechst High Intensity Objects (%) [5]: 1% and 0% | Population Membrane Permeable-Phenotype (%) [5]: 10% and 12% | Population Mitochondria Different-Phenotype (%) [5]: 34% and 30% | Population Normal (%) [5]: 98% and 100% | Population Pyknosed Nuclei (%) [5]: 23% and 22% | Population Tubulin-Different-Phenotype (%) [5]: 37% and 42% | Population Apoptotic (%) [6]: 100% and 98% | Population Healthy Nuclei (%) [6]: 1% and 7% | Population Hoechst High Intensity Objects (%) [6]: 0% | Population Membrane Permeable-Phenotype (%) [6]: 100% and 88% | Population Mitochondria Different-Phenotype (%) [6]: 100% and 88% | Population Mitotic Cells (%) [6]: 0% and 1% | Population Normal (%) [6]: 100% and 99% | Population Pyknosed Nuclei (%) [6]: 46% and 87% | Population Tubulin-Different-Phenotype (%) [6]: 100% | Total Cell Count [6]: 56 and 120

COC(=O)Nc1nc2c(s1)-c1c(c(-c3cccnc3)nn1-c1ccc(C3(N(C)C)CC3)cc1)CC2.Cl.Cl
Population Apoptotic (%) [1]: 100% and 85% | Population Healthy Nuclei (%) [1]: 44% and 73% | Population Hoechst High Intensity Objects (%) [1]: 0% | Population Mitochondria Different-Phenotype (%) [1]: 3% and 12% | Population Mitotic Cells (%) [1]: 0% and 14% | Population Normal (%) [1]: 100% and 99% | Population Pyknosed Nuclei (%) [1]: 4% and 13% | Population Tubulin-Different-Phenotype (%) [1]: 51% and 39% | Population Apoptotic (%) [2]: 58% and 63% | Population Fragmented Nuclei (%) [2]: 96% and 73% | Population Hoechst High Intensity Objects (%) [2]: 0% | Population Membrane Permeable-Phenotype (%) [2]: 28% and 26% | Population Mitochondria Different-Phenotype (%) [2]: 7% and 15% | Population Mitotic Cells (%) [2]: 41% and 36% | Population Normal (%) [2]: 100% and 99% | Population Pyknosed Nuclei (%) [2]: 1% and 6% | Population Tubulin-Different-Phenotype (%) [2]: 32% and 49% | Total Cell Count [2]: 1083 and 863 | Population Apoptotic (%) [3]: 83% and 77% | Population Healthy Nuclei (%) [3]: 31% and 74% | Population Hoechst High Intensity Objects (%) [3]: 0% and 1% | Population Membrane Permeable-Phenotype (%) [3]: 5% | Population Mitochondria Different-Phenotype (%) [3]: 0% and 16% | Population Mitotic Cells (%) [3]: 16% and 22% | Population Normal (%) [3]: 100% and 98% | Population Pyknosed Nuclei (%) [3]: 9% and 17% | Population Tubulin-Different-Phenotype (%) [3]: 55% and 39% | Population Apoptotic (%) [4]: 75% and 71% | Population Fragmented Nuclei (%) [4]: 96% and 74% | Population Hoechst High Intensity Objects (%) [4]: 0% | Population Membrane Permeable-Phenotype (%) [4]: 25% and 13% | Population Mitochondria Different-Phenotype (%) [4]: 21% and 20% | Population Mitotic Cells (%) [4]: 25% and 28% | Population Normal (%) [4]: 99% | Population Pyknosed Nuclei (%) [4]: 1% and 8% | Population Tubulin-Different-Phenotype (%) [4]: 40% and 45% | Total Cell Count [4]: 1253 and 958 | Population Apoptotic (%) [5]: 85% and 76% | Population Healthy Nuclei (%) [5]: 31% and 63% | Population Hoechst High Intensity Objects (%) [5]: 0% | Population Membrane Permeable-Phenotype (%) [5]: 19% and 10% | Population Mitochondria Different-Phenotype (%) [5]: 9% and 14% | Population Mitotic Cells (%) [5]: 14% and 23% | Population Normal (%) [5]: 100% and 99% | Population Pyknosed Nuclei (%) [5]: 10% and 28% | Population Tubulin-Different-Phenotype (%) [5]: 66% and 45% | Population Apoptotic (%) [6]: 66% and 70% | Population Fragmented Nuclei (%) [6]: 95% and 76% | Population Hoechst High Intensity Objects (%) [6]: 0% | Population Membrane Permeable-Phenotype (%) [6]: 13% and 23% | Population Mitochondria Different-Phenotype (%) [6]: 13% and 26% | Population Mitotic Cells (%) [6]: 33% and 30% | Population Normal (%) [6]: 100% and 99% | Population Pyknosed Nuclei (%) [6]: 2% and 10% | Population Tubulin-Different-Phenotype (%) [6]: 50% and 51% | Total Cell Count [6]: 1346 and 1010
